This is a sample that favours compounds with a hit; in the whole collection about 3.5% have one here.
PGC1a acetyl inh: PGC1a acetylation modulation, inhibitor mode; 350,000 tested, 0.17% active; inhibition, % at 15.6 µM; U2OS PGC1a acetylation, AlphaScreen anti-acetyl-lysine; with virally co-expressed GCN5 acetyltransferase;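 active = every replicate shows inhibition of at least 40%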;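 note: 0% = neutral control wells and 100% = positive control wells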
ERAP1 inh: ERAP1 (human) enzyme inhibition; inhibition, % at 10.7 µM; 340,000 tested, 0.15% active; recombinant ERAP1, Leu-AMC fluorescence, 60 min; AID 652197; Q9NZ08;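 active = mean replicate inhibition of at least 30%, or all replicates individually reaching that 30% level; inactive = mean below 30% and not every replicate reaching it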;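 note: 0% = neutral control wells and 100% = L-leucinethiol positive control wells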
HIV Env fusion: blocks HIV Env-driven cell-cell fusion | HeLa-JRFL Env/CEM21 cell fusion, luciferase | inhibition, % at 12.3 µM | 360,000 tested, 1.1% active | AID 651610;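 active = mean replicate inhibition score of at least 50 and every replicate individually at or above 50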;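 note: 0% = plate neutral controls and 100% = maraviroc near 300 nM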
Ecoli rRNA inh: inhibits bacterial ribosomal RNA function over humanized ribosomes; GFP signal change (wild-type ribosome), % (test concentration not listed); AID 720706; 350,000 tested, 1.6% active; E. coli WT GFP vs humanized-ribosome RFP mutants, fluorescence, 24 h; active compounds read low; DMSO median 0, no signal -100;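 active = significant combined selectivity score with lowered wild-type GFP, culture density cut under 30%, mutant RFP and density less affected; inactive = any of these conditions unmet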
FGF22 binding: FGF22 (human) thermal shift binding | recombinant FGF22 thermal shift, SYPRO orange fluorescence; percent of sucrose octasulfate shift, DMSO zero | Q9HCT0 | activity (Tm shift, normalised), % at 9.99 µM | 340,000 tested, 1.5% active;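 active = mean Tm shift, scaled 0 neutral to 100 positive control, at about 1.3% or above, every replicate too, limit read from the data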
Cneo AK release: Cryptococcus neoformans lysis via adenylate kinase release. C. neoformans lysis, adenylate kinase release luminescence, 4 h; normalised: neutral wells 0, clomiphene wells 100. lysis activity, % at 15 µM. 360,000 tested, 0.2% active. AID 651654;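 active = mean lysis activity across replicates of at least 80%, whatever share of replicates individually reach that level; inactive = mean lysis activity below 80%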
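Schedule: static 4 h at 37 °C with compound, 1 h detection; system: C. neoformans cells; benchmarks: Clomiphene as positive control; buffer or medium: fresh YPD medium; measure: luminescence rise reflecting yeast cell lysis; measured by: luminescent adenylate kinase detection reagent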
Starred values were filed as active, the others as inactive; . = not tested or not shown; [ ] = dose if it differs, or a comment.

SMILES	PGC1a acetyl inh	ERAP1 inh	HIV Env fusion	Ecoli rRNA inh	FGF22 binding	Cneo AK release
CO[C@H]1CN(C)C(=O)c2cc(NS(=O)(=O)c3cccc(C)c3)ccc2OC[C@H](C)NC[C@H]1C	-1	3	8[16.7 µM]	1	0	2
CN(CC(=O)Nc1ccccc1C(=O)Nc1ccccc1)C1CCCCC1	1	4	9	7	0	-1
CC(C)(C)n1nnnc1C(c1cccs1)N(Cc1cccnc1)Cc1ccco1 (stereo not given)	-39	.	53*	.	.	-4
CC(C)S(=O)(=O)c1ccc(C(=O)Nc2ccc(F)cc2F)cn1	.	4	-8	15	43*	.
Cc1noc(C)c1NC(=O)N1C[C@@H](O)COC[C@@H]2O[C@@H](CC(=O)NCC3CC3)CC[C@H]21	13	0	-4[16.7 µM]	5	0	-3
O=C(O)c1ccc(/C=N/Nc2cccc(C(F)(F)F)c2)cc1	-5	-14	-18	-41*	0	1
Cc1ccc(Cn2nnc3c(=O)n(CC(=O)N4CCN(c5ccccc5)CC4)cnc32)cc1	-3	1	.	-25*	0	0
COc1ccc(OC)c2c1C(=O)C(Cl)=C(Cl)C2=O	31	.	94*	-4	0	2
Cn1cnnc1Sc1cc(N2CCN(S(=O)(=O)c3ccccc3)CC2)ccc1[N+](=O)[O-]	10	5	15	6	45*	.
Oc1c(Br)cc(Br)cc1C=NCc1ccc(F)cc1	-3	0	15	-7	43*	.
Cc1csc(N/N=C/c2ccccn2)n1	10	-1	-9	-32*	.	.
O=C(NNC(=O)c1ccccc1OCc1ccc(F)cc1)c1ccccc1O	22	-3	22	.	0	0
COC(=O)[C@@H]1OC(=O)[C@H]2O[C@@]23[C@@]1(C)CC[C@@H]1[C@@]2(C)C=CC(=O)OC(C)(C)[C@@H]2CC(=O)[C@]13C	16	-3	-13	2	0	-2
CCOC(=O)c1cccc(OC(=O)CCNC(=O)c2ccc(Cl)cc2)c1	.	3	.	-28*	0	0
Nc1c(C(=O)Nc2ccc3c(c2)OCCO3)nnn1Cc1ccccc1Cl	.	-1	-75	-3	0	-1
COCC(=O)N1[C@H](C#N)[C@H](c2ccc(C#Cc3ccccc3F)cc2)[C@H]1CO	-11	0	9[16.7 µM]	-11	0	83*
CCC(O)(CC)C(=O)NN(C(=O)Nc1csc2c1CCCC2)c1ccccc1	-11	.	62*	.	.	-3
N=c1sccn1CC(=O)Nc1ccc2c(c1)CCC2	1	.	33	.	.	0
O=C(Nc1ccc([N+](=O)[O-])cc1)c1cccc(S(=O)(=O)Nc2cccnc2)c1	.	2	11	-4	0	1
O=C(NCC1CCCO1)c1cccc(S(=O)(=O)NCc2ccccc2)c1 (stereo not given)	-8	-1	3	5	0	7
CC(=O)c1ccc(NC(=O)Oc2ccccc2)cc1	-3	.	.	.	.	4
CCOC(=O)/C=C/[C@H]1CC2(CCO1)SCCCS2	-1	3	69*	0	0	-9
Cc1cccc(NC(=O)/C(C#N)=C/c2ccccc2Cl)n1	.	-3	-2	-22*	0	4
CC(=O)c1ccc(N2CCN(C(=S)Nc3ccc(Oc4ccccc4)cc3)CC2)cc1	-22	-4	3	-10	16*	.
C[C@@H]1CN([C@H](C)CO)C(=O)c2cccc(NC(=O)c3ccc(-c4nccs4)cc3)c2O[C@@H]1CN(C)C(=O)Nc1ccccc1	2	1	-98[16.7 µM]	-5	3.2*	59
CCCNC(=O)C[C@@H]1CC[C@@H]2[C@H](COC[C@H](O)CN2S(=O)(=O)c2ccc(Oc3ccccc3)cc2)O1	-6	0	-2[16.7 µM]	0	0	8
N=C1/C(=C\c2coc3ccccc3c2=O)C(=O)N=C2SC(c3ccncc3)=NN12	3	-6	1	-15*	0	-7
CC(N=Cc1cc([N+](=O)[O-])ccc1O)c1ccccc1 (stereo not given)	.	-2	-5	5	44*	-1

Screening results from PubChem.
